Measured values taken from ChEMBL document CHEMBL3600321, “Synthesis and antifungal evaluation of head-to-head and head-to-tail bisamidine compounds” (Bioorg Med Chem, 2015).

Experiments:
[1] = tested on: Nakaseomyces glabratus; experiment: Antifungal activity against Candida glabrata ATCC 90030 WTBF-86 by microbroth dilution method; type: functional
In short: (§1)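 CLSI microbroth dilution in RPMI 1640 with L-glutamine. MIC values are geometric means of three independent assays.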

[2] = tested on: Candida albicans; experiment: Antifungal activity against Candida albicans WTBF-50 by microbroth dilution method; type: functional; in short: as §1
[3] = tested on: Pichia kudriavzevii; experiment: Antifungal activity against Candida krusei WTBF-51 by microbroth dilution method; type: functional
[4] = tested on: Candida parapsilosis; experiment: Antifungal activity against Candida parapsilosis ATCC 90018 WTBF-88 by microbroth dilution method; type: functional; settings: Lodderomyces parapsilosis; in short: as §1
[5] = tested on: HeLa; experiment: Cytotoxicity against human HeLa cells assessed as cell viability after 72 hrs by MTS assay; type: cell-based
[6] = Metabolic stability in liver microsomes (unknown origin); type: ADME
[7] = tested on: Cryptococcus neoformans; experiment: Antifungal activity against Cryptococcus neoformans Cn18 (Serotype C) WTBF-106 by microbroth dilution method; type: functional
In short: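 Microbroth dilution per the CLSI protocol, run in Sabouraud Dextrose Broth in place of RPMI. MIC values are geometric means of three independent assays.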

| SMILES | MIC [1] [µg/mL] | MIC [2] [µg/mL] | MIC [3] [µg/mL] | MIC [4] [µg/mL] | Stability [6] | MIC [7] [µg/mL] | CC50 [5] [µg/mL] |
| --- | --- | --- | --- | --- | --- | --- | --- |
| N=C(NCCN1CCOCC1)c1ccc2cc(-c3ccc(-c4cc5ccc(C(=N)NCCN6CCOCC6)cc5[nH]4)cc3)[nH]c2c1.O=C(O)C(F)(F)F | 2 | 2.52 | 2 | 2 | Stable | 2.48 | 24.9 |
| FC1CN=C(c2ccc3cc(-c4ccc(-c5cc6ccc(C7=NCC(F)CN7)cc6[nH]5)cc4)[nH]c3c2)NC1.O=C(O)C(F)(F)F (centres undefined) | 0.13 | 0.5 | 0.25 | 0.25 | Stable | 0.25 | 13.9 |
| O=C(O)C(F)(F)F.c1cc2cc(CCc3cc4ccc(C5=NCCCN5)cc4[nH]3)[nH]c2cc1C1=NCCCN1 | 1 | 3.17 | 8 | 2 | Stable | 1 | 24.6 |
| O=C(O)C(F)(F)F.OC1CN=C(c2ccc3cc(-c4ccc(-c5cc6ccc(C7=NCC(O)CN7)cc6[nH]5)cc4)[nH]c3c2)NC1 (centres undefined) | 0.16 | 0.5 | 12.7 | 0.31 | Stable | 0.06 | > 80 |
| COCCNC(=N)c1ccc2cc(-c3ccc(-c4cc5ccc(C(=N)NCCOC)cc5[nH]4)cc3)[nH]c2c1.O=C(O)C(F)(F)F | 0.5 | 0.79 | 1 | 0.79 | Stable | 1.1 | 3.5 |
| N=C(NCCO)c1ccc2cc(-c3ccc(-c4cc5ccc(C(=N)NCCO)cc5[nH]4)cc3)[nH]c2c1.O=C(O)C(F)(F)F | 0.13 | 0.25 | 1.59 | 0.25 | Stable | 1.97 | 14 |
| N=C(NC1CCC(O)CC1)c1ccc2cc(-c3ccc(-c4cc5ccc(C(=N)NC6CCC(O)CC6)cc5[nH]4)cc3)[nH]c2c1.O=C(O)C(F)(F)F (centres undefined) | 4 | 2.52 | 4 | 2 | Stable | 2.48 | 29.8 |
| CN(C)CCNC(=N)c1ccc2cc(-c3ccc(-c4cc5ccc(C(=N)NCCN(C)C)cc5[nH]4)cc3)[nH]c2c1.O=C(O)C(F)(F)F | 0.63 | 1 | 1 | 0.5 | Stable | 1.97 | 5.5 |
| CC(=O)O.c1cc2cc(-c3ccc4cc(C5=NCCCN5)[nH]c4c3)oc2cc1C1=NCCCN1 | 2.52 | 4 | 25.4 | 2 | Stable | 1 | 40.5 |
| CC(=O)O.c1cc2cc(-c3cnc(-c4cc5ccc(C6=NCCCN6)cc5[nH]4)nc3)[nH]c2cc1C1=NCCCN1 | ≤ 0.03 | 0.31 | 0.25 | 0.13 | Stable | 1.24 | 25.5 |

Now from value to molecule, other results behind:

| MIC [1] [µg/mL] | MIC [2] [µg/mL] | MIC [3] [µg/mL] | MIC [4] [µg/mL] | Stability [6] | MIC [7] [µg/mL] | SMILES | CC50 [5] [µg/mL] |
| --- | --- | --- | --- | --- | --- | --- | --- |
| 0.13 | 0.5 | 0.5 | 0.5 | Stable | 2 | CC(=O)O.c1cc2cc(-c3ccc(-c4ccc5nc(C6=NCCCN6)cn5c4)cc3)[nH]c2cc1C1=NCCCN1 | 34.6 |
| 1.59 | 8 | 8 | 2.52 | Stable | 3.94 | CC(=O)O.c1cn2cc(-c3ccc(-c4ccc5cc(C6=NCCCN6)oc5c4)cc3)nc2cc1C1=NCCCN1 | 32.5 |
| 0.06 | 0.5 | 0.5 | 0.13 | Stable | 0.25 | CC(=O)O.c1cc2cc(-c3ccc(-c4cc5ccc(C6=NCCCN6)cc5o4)cn3)[nH]c2cc1C1=NCCCN1 | 15.6 |
| 0.16 | 1 | 1.26 | 1 | Stable | 6.25 | CC(=O)O.c1cc2cc(-c3ccc4nc(C5=NCCCN5)cn4c3)[nH]c2cc1C1=NCCCN1 | 91.9 |
| 0.31 | 2 | 8 | 2 | Stable | 2 | CC(=O)O.c1cc2nc(-c3ccc(-c4ccc5cc(C6=NCCCN6)oc5c4)cc3)cn2cc1C1=NCCCN1 | 25.5 |
| 0.13 | 0.31 | 4 | 0.5 | Stable | 0.5 | CC(=O)O.c1cc2cc(-c3ccc4cc(C5=NCCCN5)oc4c3)[nH]c2cc1C1=NCCCN1 | 17.1 |
| 0.13 | 0.79 | 1 | 0.31 | Stable | 0.5 | CC(=O)O.c1cc2cc(-c3ccc(-c4ccn5cc(C6=NCCCN6)nc5c4)cc3)[nH]c2cc1C1=NCCCN1 | 13.4 |
